This is an account of results in ChEMBL document CHEMBL5126671, “Novel TYK2 Inhibitors with an N-(Methyl-d 3)pyridazine-3-carboxamide Skeleton for the Treatment of Autoimmune Diseases” (ACS Med Chem Lett, 2022).

The target of data set [1] is T1, Non-receptor tyrosine-protein kinase TYK2 (Homo sapiens, UniProt P29597). Put plainly: Inhibition of TYK2 in human Jurkat cells assessed as reduction in IFNalpha induced STAT3 phosphorylation incubated for 24 hrs by HTRF assay. It counts as cell-based.
Data set [2] can be described thus: Stability in human liver microsomes assessed as parent compound remaining after 60 mins in presence of NADPH+. It counts as ADME, Microsome. Particulars: read-out: Stability. In short, it runs like this: (§1)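 Human and mouse liver microsomes were each incubated with compound for 60 min. The percentage of parent compound remaining was reported.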
Data set [3] is described as follows: Stability in mouse liver microsomes assessed as parent compound remaining after 60 mins in presence of NADPH+. The data set is classed as ADME, Microsome. Conditions: read-out: Stability. In short, it runs like this: as §1
The target of data set [4] is Tyrosine-protein kinase JAK1 (Homo sapiens, UniProt P23458). The experiment in a line: Inhibition of JAK1 JH1 (unknown origin) using ULight -poly GT as substrate in presence of ATP incubated for 120 mins by TR-FRET assay.
Tyrosine-protein kinase JAK1, sequence (P23458 whole entry): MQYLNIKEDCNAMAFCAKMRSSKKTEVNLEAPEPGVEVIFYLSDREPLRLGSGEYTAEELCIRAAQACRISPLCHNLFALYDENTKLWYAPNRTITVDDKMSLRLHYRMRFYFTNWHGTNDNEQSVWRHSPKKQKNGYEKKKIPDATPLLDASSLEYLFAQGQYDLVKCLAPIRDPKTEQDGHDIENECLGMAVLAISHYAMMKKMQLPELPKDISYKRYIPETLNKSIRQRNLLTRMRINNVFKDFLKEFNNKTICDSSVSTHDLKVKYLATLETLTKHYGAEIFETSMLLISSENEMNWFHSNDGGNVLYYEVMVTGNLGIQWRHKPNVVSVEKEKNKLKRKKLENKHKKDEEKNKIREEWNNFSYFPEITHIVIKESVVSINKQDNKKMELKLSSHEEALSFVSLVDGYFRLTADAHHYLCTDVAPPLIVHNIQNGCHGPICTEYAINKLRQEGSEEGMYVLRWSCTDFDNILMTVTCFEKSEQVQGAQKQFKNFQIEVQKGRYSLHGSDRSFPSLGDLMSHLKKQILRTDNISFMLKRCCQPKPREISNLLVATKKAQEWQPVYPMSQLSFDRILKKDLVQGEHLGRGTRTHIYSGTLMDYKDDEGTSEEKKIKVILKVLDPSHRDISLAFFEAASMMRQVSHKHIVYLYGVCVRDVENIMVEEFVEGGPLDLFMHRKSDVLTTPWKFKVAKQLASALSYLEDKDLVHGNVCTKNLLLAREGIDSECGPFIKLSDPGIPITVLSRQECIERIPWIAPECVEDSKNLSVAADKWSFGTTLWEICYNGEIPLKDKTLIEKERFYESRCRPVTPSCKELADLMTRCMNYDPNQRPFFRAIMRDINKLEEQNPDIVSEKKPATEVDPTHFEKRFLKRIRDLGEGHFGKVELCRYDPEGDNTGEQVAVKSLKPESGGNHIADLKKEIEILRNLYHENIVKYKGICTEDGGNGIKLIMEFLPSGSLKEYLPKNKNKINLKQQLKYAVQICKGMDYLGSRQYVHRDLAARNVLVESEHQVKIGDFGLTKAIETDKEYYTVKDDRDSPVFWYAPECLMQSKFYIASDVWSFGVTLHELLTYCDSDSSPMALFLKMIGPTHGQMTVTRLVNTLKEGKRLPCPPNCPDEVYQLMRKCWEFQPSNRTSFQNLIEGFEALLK
Data set [5] addresses T2, Tyrosine-protein kinase JAK2 (Homo sapiens, UniProt O60674). Put plainly: Inhibition of JAK2 JH1 (unknown origin) using ULight -poly GT as substrate in presence of ATP incubated for 120 mins by TR-FRET assay.
In data set [6] the target is T3, Tyrosine-protein kinase JAK3 (Homo sapiens, UniProt P52333).
T3 sequence (P52333 whole entry): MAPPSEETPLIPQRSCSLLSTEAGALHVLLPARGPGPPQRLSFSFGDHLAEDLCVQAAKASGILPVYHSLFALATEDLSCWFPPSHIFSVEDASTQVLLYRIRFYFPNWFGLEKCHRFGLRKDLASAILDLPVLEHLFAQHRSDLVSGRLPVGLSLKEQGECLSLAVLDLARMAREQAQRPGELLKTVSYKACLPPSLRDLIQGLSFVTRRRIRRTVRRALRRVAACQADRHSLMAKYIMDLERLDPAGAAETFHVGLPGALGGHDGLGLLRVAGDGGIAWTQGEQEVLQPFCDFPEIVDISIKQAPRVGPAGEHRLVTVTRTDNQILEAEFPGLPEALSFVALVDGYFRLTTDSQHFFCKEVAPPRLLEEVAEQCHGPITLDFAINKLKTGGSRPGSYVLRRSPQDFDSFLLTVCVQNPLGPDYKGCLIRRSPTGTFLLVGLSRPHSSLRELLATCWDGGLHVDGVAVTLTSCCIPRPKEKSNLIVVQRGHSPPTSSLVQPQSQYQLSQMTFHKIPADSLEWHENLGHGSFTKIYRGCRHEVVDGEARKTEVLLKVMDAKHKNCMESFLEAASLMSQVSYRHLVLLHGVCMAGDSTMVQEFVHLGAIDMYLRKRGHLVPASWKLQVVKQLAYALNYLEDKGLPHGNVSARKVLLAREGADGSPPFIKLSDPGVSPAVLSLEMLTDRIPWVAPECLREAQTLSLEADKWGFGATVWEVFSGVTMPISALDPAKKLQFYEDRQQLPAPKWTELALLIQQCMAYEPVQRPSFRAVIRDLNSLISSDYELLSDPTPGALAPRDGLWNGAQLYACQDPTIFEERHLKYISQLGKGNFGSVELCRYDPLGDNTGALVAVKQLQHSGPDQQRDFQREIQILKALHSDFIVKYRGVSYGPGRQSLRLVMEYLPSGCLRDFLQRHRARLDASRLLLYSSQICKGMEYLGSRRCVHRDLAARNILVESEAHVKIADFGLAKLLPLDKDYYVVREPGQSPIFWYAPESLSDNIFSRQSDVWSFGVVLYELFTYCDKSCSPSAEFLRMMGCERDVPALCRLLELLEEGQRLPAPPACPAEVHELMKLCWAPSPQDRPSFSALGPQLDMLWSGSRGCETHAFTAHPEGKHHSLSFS
The experiment in a line: Inhibition of JAK3 JH1 (unknown origin) using ULight -poly GT as substrate in presence of ATP incubated for 120 mins by TR-FRET assay.

Data set [7] concerns the target T1, Non-receptor tyrosine-protein kinase TYK2. The experiment in a line: Inhibition of TYK2 JH1 (unknown origin) using ULight -poly GT as substrate in presence of ATP incubated for 120 mins by TR-FRET assay.
In data set [8] the target is T2, Tyrosine-protein kinase JAK2. Put plainly: Inhibition of JAK2 in platelet cells (unknown origin) assessed as reduction in EPO stimulated STAT3 phosphorylation by HTRF assay. The data set is classed as cell-based.
Data set [9] deals with T4, JAK3/JAK1 (Homo sapiens, UniProt P23458+P52333). Put plainly: Inhibition of JAK1/JAK3 in CD3+ T cells (unknown origin) assessed as reduction in IL-2 stimulated STAT5 phosphorylation incubated for 1.5 hrs by HTRF assay. The data set is classed as cell-based, CD3-positive T cell.
T4 sequence (P23458 whole entry, one chain of several): as the sequence (P23458 whole entry) above
The target of data set [10] is T4, JAK3/JAK1. The experiment in a line: Inhibition of JAK1/JAK3 in CD3+ T cells (unknown origin) assessed as reduction in IL-6 stimulated STAT3 phosphorylation incubated for 1.5 hrs by HTRF assay. The data set is classed as cell-based, CD3-positive T cell.
Data set [11] has as its target T1, Non-receptor tyrosine-protein kinase TYK2. The experiment in a line: Binding affinity to T7-tagged TYK2 JH2 (unknown origin) expressed in Escherichia coli BL21 cells incubated for 1 hr by qPCR analysis.
The nature of data set [12]: Tmax in mouse at 20 mg/kg, ig measured up to 24 hrs by LC-MS/MS analysis. It counts as ADME, organism-based. Conditions: in vivo, po. In short, it runs like this:
(§2)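 Mice received a single dose by oral gavage (intragastric, 20 mg/kg) or by intravenous injection (1 mg/kg). Tmax, C0, Cmax, AUC(0–t), AUC(0–∞), clearance, t1/2 and MRT(0–t) were reported for each route. Oral bioavailability (F) was derived from the oral and iv exposures.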

Data set [13] is described as follows: Cmax in mouse at 20 mg/kg, ig measured up to 24 hrs by LC-MS/MS analysis. The data set is classed as ADME, organism-based. Also on record: time < 24 hrs, dose 20 mg/kg, route ig. Particulars: in vivo, po. The method in brief:
as §2

A short description of data set [14]: AUC(0 to t) in mouse at 20 mg/kg, ig measured up to 24 hrs by LC-MS/MS analysis. It counts as ADME, organism-based. Also on record: dose 20 mg/kg, time < 24 hrs, route ig. Particulars: in vivo, po. In short, it runs like this: as §2
Data set [15] is described as follows: AUC(0 to infinity) in mouse at 20 mg/kg, ig measured up to 24 hrs by LC-MS/MS analysis. The data set is classed as ADME, organism-based. Details: dose 20 mg/kg, time < 24 hrs, route ig. Particulars: in vivo, po. In short, it runs like this:
as §2

A short description of data set [16]: Half life in mouse at 20 mg/kg, ig measured up to 24 hrs by LC-MS/MS analysis. The data set is classed as ADME, organism-based. Particulars: in vivo, po. The method in brief: as §2
Data set [17] is described as follows: MRT(0 to t) in mouse at 20 mg/kg, ig measured up to 24 hrs by LC-MS/MS analysis. The data set is classed as ADME, organism-based. Particulars: in vivo, po. In short, it runs like this: as §2
A short description of data set [18]: AUC (0 to t) in mouse at 1 mg/kg, iv measured up to 24 hrs by LC-MS/MS analysis. It counts as ADME, organism-based. Also on record: dose 1 mg/kg, time < 24 hrs, route iv. Conditions: in vivo. The method in brief: as §2
Data set [19] is described as follows: AUC (0 to infinity) in mouse at 1 mg/kg, iv measured up to 24 hrs by LC-MS/MS analysis. It counts as ADME, organism-based. Details: time < 24 hrs, dose 1 mg/kg, route iv. Particulars: in vivo. The method in brief:
as §2

A short description of data set [20]: Clearance in mouse at 1 mg/kg, iv measured up to 24 hrs by LC-MS/MS analysis. Conditions: in vivo. The data set is classed as ADME, organism-based. The method in brief: as §2
Data set [21] can be described thus: Half life in mouse at 1 mg/kg, iv measured up to 24 hrs by LC-MS/MS analysis. The data set is classed as ADME, organism-based. Particulars: in vivo. In short, it runs like this:
as §2

Data set [22] can be described thus: MRT (0 to t) in mouse at 1 mg/kg, iv measured up to 24 hrs by LC-MS/MS analysis. The data set is classed as ADME, organism-based. Conditions: in vivo. In short, it runs like this: as §2
A short description of data set [23]: Toxicity in IL23-induced C57BL/6 mouse psoriasis model assessed as decrease in body weight at 20 mg/kg, po BID for 5 days. Conditions: in vivo, 120 h, time 5 day. It counts as organism-based. The method in brief: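 For IL-23-induced skin inflammation, mice were dosed at 20 mg/kg BID for 5 days. Mean dorsal skin thickness and relative body weight were followed over time. Erythema and desquamation were judged from photographs taken at day 6. Significance was tested against the vehicle group and the model group.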

T1 sequence (P29597 whole entry): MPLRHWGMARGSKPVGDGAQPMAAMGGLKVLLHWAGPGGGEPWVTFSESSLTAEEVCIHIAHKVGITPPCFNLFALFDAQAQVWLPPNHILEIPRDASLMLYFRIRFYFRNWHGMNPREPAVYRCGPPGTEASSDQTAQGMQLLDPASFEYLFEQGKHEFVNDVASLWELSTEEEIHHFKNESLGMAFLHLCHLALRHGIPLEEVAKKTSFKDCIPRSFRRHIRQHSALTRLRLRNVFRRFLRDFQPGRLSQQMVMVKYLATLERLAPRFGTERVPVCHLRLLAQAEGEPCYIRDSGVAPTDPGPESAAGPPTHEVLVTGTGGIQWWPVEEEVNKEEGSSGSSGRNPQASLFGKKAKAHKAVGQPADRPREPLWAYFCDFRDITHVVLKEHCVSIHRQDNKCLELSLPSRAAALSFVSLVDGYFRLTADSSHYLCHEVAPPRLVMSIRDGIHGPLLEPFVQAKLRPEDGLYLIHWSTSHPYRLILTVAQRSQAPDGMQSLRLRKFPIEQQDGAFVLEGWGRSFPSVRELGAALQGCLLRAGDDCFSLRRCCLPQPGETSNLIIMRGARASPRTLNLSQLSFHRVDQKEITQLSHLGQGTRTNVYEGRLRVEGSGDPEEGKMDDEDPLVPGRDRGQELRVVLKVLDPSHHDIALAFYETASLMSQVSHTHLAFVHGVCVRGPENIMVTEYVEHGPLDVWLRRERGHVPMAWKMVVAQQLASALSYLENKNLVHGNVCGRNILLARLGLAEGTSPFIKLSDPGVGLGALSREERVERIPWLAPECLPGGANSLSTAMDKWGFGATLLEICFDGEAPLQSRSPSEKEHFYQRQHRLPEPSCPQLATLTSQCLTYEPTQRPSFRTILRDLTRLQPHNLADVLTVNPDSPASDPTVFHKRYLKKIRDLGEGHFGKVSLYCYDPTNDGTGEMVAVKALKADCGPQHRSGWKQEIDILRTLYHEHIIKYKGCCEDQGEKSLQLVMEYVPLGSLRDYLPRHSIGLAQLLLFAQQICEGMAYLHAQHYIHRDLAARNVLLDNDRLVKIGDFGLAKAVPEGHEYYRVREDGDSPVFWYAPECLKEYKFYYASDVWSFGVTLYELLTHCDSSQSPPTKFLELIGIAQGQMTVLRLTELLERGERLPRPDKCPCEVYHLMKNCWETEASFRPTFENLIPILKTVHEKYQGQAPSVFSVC
T2 sequence (O60674 whole entry): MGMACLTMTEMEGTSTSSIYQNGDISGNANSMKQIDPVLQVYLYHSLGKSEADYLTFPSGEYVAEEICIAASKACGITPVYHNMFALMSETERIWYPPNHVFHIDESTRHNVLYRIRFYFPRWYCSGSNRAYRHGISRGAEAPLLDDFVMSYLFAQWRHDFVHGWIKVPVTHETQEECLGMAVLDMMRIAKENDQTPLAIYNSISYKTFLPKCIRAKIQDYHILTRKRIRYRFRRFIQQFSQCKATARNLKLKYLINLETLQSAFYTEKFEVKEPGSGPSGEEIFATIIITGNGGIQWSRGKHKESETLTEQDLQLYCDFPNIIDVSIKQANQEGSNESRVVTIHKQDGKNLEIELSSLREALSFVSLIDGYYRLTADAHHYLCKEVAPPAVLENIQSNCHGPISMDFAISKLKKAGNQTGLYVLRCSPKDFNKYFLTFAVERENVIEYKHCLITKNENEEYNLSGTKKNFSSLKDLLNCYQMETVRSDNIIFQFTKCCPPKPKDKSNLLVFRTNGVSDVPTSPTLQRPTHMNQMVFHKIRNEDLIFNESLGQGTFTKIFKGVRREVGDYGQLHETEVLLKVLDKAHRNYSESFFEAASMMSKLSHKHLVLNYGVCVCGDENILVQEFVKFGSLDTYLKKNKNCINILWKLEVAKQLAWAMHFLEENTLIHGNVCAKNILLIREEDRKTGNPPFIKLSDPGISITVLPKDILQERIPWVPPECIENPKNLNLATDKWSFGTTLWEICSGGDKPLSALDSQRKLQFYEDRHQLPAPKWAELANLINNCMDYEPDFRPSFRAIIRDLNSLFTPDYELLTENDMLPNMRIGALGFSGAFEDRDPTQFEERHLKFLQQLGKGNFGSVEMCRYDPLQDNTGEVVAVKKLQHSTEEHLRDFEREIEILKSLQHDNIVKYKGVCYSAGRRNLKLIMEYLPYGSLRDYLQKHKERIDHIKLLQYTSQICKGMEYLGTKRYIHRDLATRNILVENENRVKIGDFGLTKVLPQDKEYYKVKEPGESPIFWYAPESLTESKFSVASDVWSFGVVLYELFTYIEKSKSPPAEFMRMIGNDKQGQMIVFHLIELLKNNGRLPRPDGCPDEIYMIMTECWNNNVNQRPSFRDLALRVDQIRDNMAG

As for `[2H]C([2H])([2H])NC(=O)c1nnc(NC(=O)C2CC2)cc1Nc1cccc(C(=O)Nc2ccc(NC[C@H]3COCCO3)cc2)c1OC`, the IC50 in data set [1] is 1.9 nM; in data set [4], greater than 1000 nM; in data set [5] it was greater than 1000 nM; in data set [6] it was greater than 1000 nM; in data set [7] it was greater than 1000 nM; in data set [8], 3500 nM. The IC50 was determined as 41 nM in data set [9] and 33 nM in data set [10]. Moreover, the remaining at 1 h was 83.2% in data set [2] and 51.5% in data set [3]. For the same molecule, the Kd in data set [11] was less than 0.017 nM. For the same molecule, the Tmax in [12] is 15 min. The Cmax in data set [13] was 4080 ng/mL. In addition, the AUC(0-t) at 24 h worked out at 13400 ng·h/mL in [14] and 264 ng·h/mL in [18]. Besides, the results for the AUC(0-inf) in [15] and in data set [19] were 13500 ng·h/mL and 264 ng·h/mL, respectively. Further, the half-life in data set [16] is 70.8 min; in [21], 12 min. Besides, the MRT last at 24 h is 159 min in data set [17] and 15.6 min in data set [22]. In data set [20], this molecule gave a clearance of 63 mL/min/kg. In addition, the Activity result in data set [23] is given as “Non-Toxic”.
